Data from BindingDB's records for doi:10.1021/jm0301484 (Organix, 2003).
Values joined by “and” are separate entries in the source; they are usually repeats but may differ in a detail not shown here. Equal entries are not always repeated.

Legend:
[1] = target: Sodium-dependent serotonin transporter; test: In vitro affinity for serotonin transporter in Rhesus (Macaca mulatta) or Cynomolgus (Macaca fasicularis) monkey striata using [3H]citalopram displacement.
Procedure, shortened: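 Cynomolgus or rhesus caudate-putamen homogenised in ice-cold 50 mM Tris-HCl, pH 7.4, and washed by centrifugation. Membranes (4 mg original wet weight/mL) were incubated with 1 nM [3H]citalopram and a range of test drug concentrations in buffer with 100 mM NaCl, 2 h at 0–4 °C.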

[2] = target: Sodium-dependent dopamine transporter; test: In vitro affinity for dopamine transporter in Rhesus (Macaca mulatta) or Cynomolgus (Macaca fasicularis) monkey striata using [3H]WIN-35428 displacement.
Procedure, shortened: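 Caudate-putamen membranes homogenized in ice-cold 50 mM Tris-HCl pH 7.4 and washed by centrifugation. Competition with fixed [3H]WIN 35,428 (0.3 nM) at 4 mg original wet tissue/mL in 50 mM Tris-HCl with 100 mM NaCl. Incubated 2 h at 0-4 °C, filtered on GF/B presoaked in 0.1% BSA, scintillation counting. Triplicate, 2-3 brains; IC50.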

## COC(=O)C1=C(c2ccc(F)cc2)CC2CCC1N2CCCN1CC[S][Re]2(=[O])[S]CC[N]2C(=O)C1 (stereo not drawn) [N-[ (2-( (3'-N-propyl-(1''R) -3''beta-(4-fluorophenyl)trop-2''-ene-2''--carbomethoxy) (2-mercaptoethyl)amino)acetyl) -2-aminoethanethiolato)rhenium(V) oxide]
[1]
  IC50: 4000 nM
[2]
  IC50: 3500 nM

## CCC(=O)C1C(c2ccc(F)cc2)CC2CCC1N2CCCN1CC[S][Re]2(=[O])[S]CC[N]2C(=O)C1 [(1R,12S) -N-[ (2-( (3'-N-propyl-3''alpha-(4-fluorophenyl)tropane-2''beta-propionyl) (2-mercaptoethyl)amino) -2-aminoethanethiolato]rhenium(v)oxide]
[2]
  IC50: 3 nM and 5.9 nM and 1.5 nM

## CCC(=O)C1=C(c2ccc(Cl)c(Cl)c2)CC2CCC1N2CCCN1CC[S][Re]2(=[O])[S]CC[N]2C(=O)C1 (stereo not drawn) [N-[ (2-( (3'-N-propyl-(1''R) -3''-(3,4-dichlorophenyl)trop-2''-ene-2''--1-propanoyl) (2-mercaptoethyl)amino)acetyl) -2-aminoethanethiolato)rhenium(V) oxide]
[1]
  IC50: 2000 nM
[2]
  IC50: 1200 nM

## COC(=O)C1C(c2ccc(F)cc2)CC2CCC1N2CCCN1CC[S][Re]2(=[O])[S]CC[N]2C(=O)C1 (stereo not drawn) [Diastereiosomer of [N-[2-[(3'-N'-Propyl-3''beta-(4-fluorophenyl)tropane-2''beta-carboxylic acid methyl ester)(2-mercaptoethyl)amino]acetyl]-2-aminoethanethiolato]rhenium(V) oxide]
[2]
  IC50: 3.8 nM and 2.9 nM

## COC(=O)C1C(c2ccc(Cl)c(Cl)c2)CC2CCC1N2CCC[N+]12CC[S][Re]13(=[O])[S]CC[N]3C(=O)C2 (stereo not drawn) [[N-[2-[(3'-N'-Propyl-3''beta-(3,4-dichlorophenyl)tropane-2''beta-carboxylic acid methyl ester)(2-mercaptoethyl)amino]acetyl]-2-aminoethanethiolato]rhenium(V) oxide]
[1]
  IC50: 639 nM

## CCC(=O)C1=C(c2ccc(F)cc2)CC2CCC1N2CCCN1CC[S][Re]2(=[O])[S]CC[N]2C(=O)C1 (stereo not drawn) [N-[ (2-( (3'-N-propyl-(1''R) -3''-(4-flurophenyl)trop-2''-ene-2''--1-propanoyl) (2-mercaptoethyl)amino)acetyl) -2-aminoethanethiolato)rhenium(V) oxide]
[1]
  IC50: 2100 nM
[2]
  IC50: 660 nM

## COC(=O)C1C(c2ccc3ccccc3c2)CC2CCC1N2CCCN1CC[S][Re]2(=[O])[S]CC[N]2C(=O)C1 (configuration not stated) [O-2130]
[1]
  IC50: 120 nM
[2]
  IC50: 4 nM and 3.64 nM

## CCC(=O)C1C(c2ccc(Cl)c(Cl)c2)CC2CCC1N2CCCN1CC[S][Re]2(=[O])[S]CC[N]2C(=O)C1 (stereo not drawn) [N-[ (2-( (3'-N-propyl-(1''R) -3''beta-(3,4-dichlorophenyl)tropane-2''-beta-1-propanoyl) (2-mercaptoethyl)amino)acetyl) -2-aminoethanethiolato)rhenium(V) oxide]
[1]
  IC50: 337 nM
[2]
  IC50: 5 nM and 5.3 nM

## COC(=O)C1=C(c2ccc3ccccc3c2)CC2CCC1N2CCCN1CC[S][Re]2(=[O])[S]CC[N]2C(=O)C1 (configuration not stated) [O-1185]
[1]
  IC50: 964 nM
[2]
  IC50: 63.4 nM

## COC(=O)C1=C(c2ccc(Cl)c(Cl)c2)CC2CCC1N2CCCN1CC[S][Re]2(=[O])[S]CC[N]2C(=O)C1 (stereo not drawn) [N-[ (2-( (3'-N-propyl-(1''R) -3''-(3,4-dichlorophenyl)trop-2''-ene-2''--carbomethoxy) (2-mercaptoethyl)amino)acetyl) -2-aminoethanethiolato)rhenium(V) oxide]
[1]
  IC50: 1690 nM
[2]
  IC50: 60 nM
